Results on one compound are retold here after ChEMBL document CHEMBL1687827, “Profiling the Aspergillus fumigatus proteome in response to caspofungin” (2011).

Activity calls are given as the source filed them. No cut-off for these calls is given here. Some results are limits rather than exact numbers.

Assay [1] concerns Aspergillus fumigatus. Description: Induction of change in cytochrome c oxidase polypeptide vib protein level in iTRAQ-118 labelled cell wall fraction of drug-resistant Aspergillus fumigatus EMFR-S678P at 0.12 ug/ml after 24 hrs in YPD medium by MS (MS/MS) analysis relative to control. Format: functional, organism-based. Put shortly:
(§1)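 Conidia at 1 × 10⁵/ml were grown at 37°C, shaking at 225 rpm, in YPD with or without 0.12 μg/ml caspofungin for 24 or 48 h. The culture filtrate was kept as the secreted fraction. Mycelia were lysed by French press in HEPES/glycerol/EDTA/PMSF/DTT buffer, and the 5,000 × g pellet was washed to give CW/PM. Proteins were reduced, alkylated and trypsin-digested at 37°C overnight, then iTRAQ-labelled and run by 2D LC-MS/MS. Ratios are the median of unique-peptide ratios, median-normalized, versus the no-drug control.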

The test system of assay [2] is Aspergillus fumigatus. As to the kind of experiment: Antifungal activity against drug-susceptible Aspergillus fumigatus KU80 delta-akuB assessed as change in hyphal morphology by RPMI medium. In kind it is functional. To be noted: read-out: MEC. Summed up:
(§2)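 CLSI M38-A2 broth microdilution, run in triplicate in RPMI or YPD medium as the line specifies. Caspofungin was dissolved in sterile water. The minimum effective concentration (MEC) was the lowest concentration giving a significant change in hyphal morphology visible to the eye.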

Assay [3] concerns Aspergillus fumigatus. Description: Induction of change in citrate synthase, eukaryotic protein level in iTRAQ-116 labelled secreted fraction of drug-susceptible Aspergillus fumigatus KU80 delta-akuB at 0.12 ug/ml after 48 hrs in YPD medium by MS (MS/MS) analysis relative to control. Format: functional. Summed up:
(§3)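 Conidia at 1 × 10⁵/ml grown shaking at 37°C in YPD with or without 0.12 μg/ml caspofungin; mycelia filtered at 24 or 48 h. Secreted fraction taken from the filtrate; cell wall/plasma membrane pellet recovered after French-press lysis and a 5,000 × g spin. Proteins trypsin-digested and iTRAQ-labelled, drug vs no-drug channels at each time, then 2D LC-MS/MS. Protein ratio is the median of ratios from uniquely assigned peptides after median normalization.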

Assay [4] has as its system Aspergillus fumigatus. Description: Induction of change in hypothetical protein locus AFUA_8G07100 level in iTRAQ-116 labelled secreted fraction of drug-susceptible Aspergillus fumigatus KU80 delta-akuB at 0.12 ug/ml after 48 hrs in YPD medium by MS (MS/MS) analysis relative to control. In kind it is functional. Summed up:
(§4)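 Conidia (1 × 10⁵/ml) grown in YPD, 37°C, 225 rpm, ± 0.12 μg/ml caspofungin; filtrate taken as secreted fraction, French-press lysate 5,000 × g pellet as cell wall/plasma membrane. Trypsin digests 8-plex iTRAQ-labelled (drug-free channels as references), pooled, 2D-chromatography, MS/MS. Median-normalized; protein ratio = median of unique-peptide ratios, log2 normalized.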

For assay [5], the system named is Aspergillus fumigatus. As to the kind of experiment: Induction of change in large subunit ribosomal protein L3 gene expression in drug-susceptible Aspergillus fumigatus KU80 delta-akuB at 0.12 ug/ml after 24 hrs in YPD medium by microarray analysis relative to control. In kind it is functional. Summed up: (§5)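 Mycelia grown from 1 × 10⁵ conidia/ml in YPD at 37°C, 225 rpm, with or without 0.12 μg/ml caspofungin. Total RNA extracted, DNase-treated; 2 μg labelled per TIGR SOP M007 for whole-genome array hybridization. Three independent experiments with dye flip (6 replicates); >2-fold change deemed significant.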

The subject of assay [6] is Aspergillus fumigatus. Description: Induction of change in 60S ribosomal protein P0 protein level in iTRAQ114 labelled cell wall fraction of drug-susceptible Aspergillus fumigatus KU80 delta-akuB at 0.12 ug/ml after 24 hrs in YPD medium by MS (MS/MS) analysis relative to control. Format: functional. Summed up:
as §3

The test system of assay [7] is Aspergillus fumigatus. As to the kind of experiment: Induction of change in 14-3-3 family protein ArtA, putative protein level in iTRAQ-116 labelled secreted fraction of drug-susceptible Aspergillus fumigatus KU80 delta-akuB at 0.12 ug/ml after 48 hrs in YPD medium by MS (MS/MS) analysis relative to control. In kind it is functional. Put shortly: as §3
In assay [8] the test system is Aspergillus fumigatus. As to the kind of experiment: Antifungal activity against drug-resistant Aspergillus fumigatus EMFR-S678P assessed as change in hyphal morphology by RPMI medium. In kind it is functional. To be noted: read-out: MEC. Put shortly: as §2
For assay [9], the system named is Aspergillus fumigatus. Description: Induction of change in hypothetical gene locus AFUA_6G06840 expression in drug-susceptible Aspergillus fumigatus KU80 delta-akuB at 0.12 ug/ml after 48 hrs in YPD medium by microarray analysis relative to control. In kind it is functional. Put shortly:
as §5

Assay [10] has as its system Aspergillus fumigatus. Description: Induction of change in ribosomal protein L29/heparin/heparan sulfate interacting gene expression in drug-susceptible Aspergillus fumigatus KU80 delta-akuB at 0.12 ug/ml after 24 hrs in YPD medium by microarray analysis relative to control. Format: functional. Put shortly: as §5
Assay [11] has as its system Aspergillus fumigatus. As to the kind of experiment: Induction of change in 60S ribosomal protein L27e protein level in iTRAQ-118 labelled cell wall fraction of drug-susceptible Aspergillus fumigatus KU80 delta-akuB at 0.12 ug/ml after 24 hrs in YPD medium by MS (MS/MS) analysis relative to control. Format: functional. Put shortly:
as §3

Assay [12] relates to Aspergillus fumigatus. As to the kind of experiment: Induction of change in ribosomal protein L14 protein level in iTRAQ114 labelled secreted fraction of drug-susceptible Aspergillus fumigatus KU80 delta-akuB at 0.12 ug/ml after 24 hrs in YPD medium by MS (MS/MS) analysis relative to control. Format: functional. Put shortly: as §4
Assay [13] deals with Aspergillus fumigatus. As to the kind of experiment: Induction of change in 4-hydroxyphenylpyruvate dioxygenase, putative protein level in iTRAQ-116 labelled secreted fraction of drug-susceptible Aspergillus fumigatus KU80 delta-akuB at 0.12 ug/ml after 48 hrs in YPD medium by MS (MS/MS) analysis relative to control. Format: functional. Put shortly: as §3
Assay [14] relates to Aspergillus fumigatus. Description: Induction of change in GNAT family acetyltransferase, putative protein level in iTRAQ-116 labelled secreted fraction of drug-resistant Aspergillus fumigatus EMFR-S678P at 0.12 ug/ml after 48 hrs in YPD medium by MS (MS/MS) analysis relative to control. Format: functional. Summed up:
as §1

Assay [15] concerns Aspergillus fumigatus. As to the kind of experiment: Induction of change in cytochrome c protein level in iTRAQ114 labelled secreted fraction of drug-resistant Aspergillus fumigatus EMFR-S678P at 0.12 ug/ml after 24 hrs in YPD medium by MS (MS/MS) analysis relative to control. In kind it is functional. Summed up:
as §1

Assay [16] deals with Aspergillus fumigatus. As to the kind of experiment: Induction of change in cytochrome b5, putative protein level in iTRAQ114 labelled secreted fraction of drug-resistant Aspergillus fumigatus EMFR-S678P at 0.12 ug/ml after 24 hrs in YPD medium by MS (MS/MS) analysis relative to control. Format: functional. Summed up: as §1
In assay [17] the test system is Aspergillus fumigatus. As to the kind of experiment: Induction of change in cell wall glucanase (Utr2), putative protein level in iTRAQ-118 labelled cell wall fraction of drug-susceptible Aspergillus fumigatus KU80 delta-akuB at 0.12 ug/ml after 24 hrs in YPD medium by MS (MS/MS) analysis relative to control. Format: functional. Summed up: as §3
In assay [18] the test system is Aspergillus fumigatus. As to the kind of experiment: Induction of change in eukaryotic translation elongation factor 1 subunit Eef1-beta, putative protein level in iTRAQ-116 labelled secreted fraction of drug-resistant Aspergillus fumigatus EMFR-S678P at 0.12 ug/ml after 48 hrs in YPD medium by MS (MS/MS) analysis relative to control. Format: functional. Put shortly:
as §1

In assay [19] the test system is Aspergillus fumigatus. As to the kind of experiment: Induction of change in ribosomal protein L26 gene expression in drug-susceptible Aspergillus fumigatus KU80 delta-akuB at 0.12 ug/ml after 24 hrs in YPD medium by microarray analysis relative to control. Format: functional. Put shortly:
as §5

`CC[C@H](C)C[C@H](C)CCCCCCCCC(=O)N[C@H]1C[C@@H](O)[C@@H](NCCN)NC(=O)[C@@H]2[C@@H](O)CCN2C(=O)[C@H]([C@H](O)CCN)NC(=O)[C@H]([C@H](O)[C@@H](O)c2ccc(O)cc2)NC(=O)[C@@H]2C[C@@H](O)CN2C(=O)[C@H]([C@@H](C)O)NC1=O` [CASPOFUNGIN]: in [1], the result was inactive. Besides, the minimal effective concentration in assay [2] was 0.25 µg/mL; in assay [8], greater than 16 µg/mL. For the same compound, the “fold change (FC)” value is given as -1.6 in assay [3]; 2.1 in assay [4]; 3.5 in assay [5]; 2.1 in [6]; -2 in [7]; -2.1 in assay [9]. The “fold change (FC)” value in assay [10] is 6.5; in assay [11] it was 2.6; in [12], -1.1; in [13] it was greater than -16; in [14], -1.07; in [15] it was -1.07. Moreover, the “fold change (FC)” value in assay [16] is -1.32; in assay [17], -3; in [18], -1.74; in [19] it was 5.3.
